Compound activity deposited in PubChem BioAssay by several laboratories.
Rpn11 inh – Rpn11 (PSMD14) deubiquitinase inhibitors, primary screen, biochemical, fluorescence polarization, uHTS | 26S proteasome non-ATPase regulatory subunit 14 (Homo sapiens), O00487 | human 26S proteasome, Ub4-pepOG fluorescence polarization; 20S core pre-blocked with epoxomicin | inhibition, % at 20 µM | hit rate 0.59% among 360,000 | AID 588493, 2011;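 active = inhibition at 20 µM, scaled to each plate's controls, above about 33%, limit read from the data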
ATG4B inh – ATG4B protease inhibitors, primary screen, biochemical, fluorescence, uHTS; Cysteine protease ATG4B (Homo sapiens), Q9Y4P1; ATG4B cleavage of LC3-PLA2, NBD-HPC fluorescence, 1 h; inhibition, % at 8.33 µM; hit rate 0.51% among 340,000; AID 504462, 2011
CSN inh – inhibitors of CSN-mediated cullin deneddylation, primary screen, biochemical, fluorescence polarization, uHTS | COP9 signalosome complex subunit 5 (Homo sapiens), Q92905 | Purified CSN, SCF-Nedd8-OG deneddylation | inhibition, % at 12.5 µM | hit rate 0.38% among 360,000 | AID 651999, 2013;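 active = pattern-corrected inhibition above about 35%, with an unprinted fluorescence ratio check between 0.5 and 1.5, limit read from the data, passing the limit was not always enough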;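 also: 0% = enzyme with substrate and 100% = substrate without enzyme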
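Detection – fluorescence polarization · System – HEK293T-derived human Csn5 enzyme · Controls – substrate-only high control, full reaction low control · Timing – 90 min, room temperature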
HNF4A DNA FP – change in binding of human HNF4A to DNA, primary screen, biochemical, fluorescence polarization, FITC-DNA; hit rate 0.3% among 360,000; 1 h; Hepatocyte nuclear factor 4-alpha (Homo sapiens), P41235; activity change, % at 10 µM; in the data active = activity change above about 30%, passing the limit was not always enough
Target sequence (P41235 whole entry, looked up): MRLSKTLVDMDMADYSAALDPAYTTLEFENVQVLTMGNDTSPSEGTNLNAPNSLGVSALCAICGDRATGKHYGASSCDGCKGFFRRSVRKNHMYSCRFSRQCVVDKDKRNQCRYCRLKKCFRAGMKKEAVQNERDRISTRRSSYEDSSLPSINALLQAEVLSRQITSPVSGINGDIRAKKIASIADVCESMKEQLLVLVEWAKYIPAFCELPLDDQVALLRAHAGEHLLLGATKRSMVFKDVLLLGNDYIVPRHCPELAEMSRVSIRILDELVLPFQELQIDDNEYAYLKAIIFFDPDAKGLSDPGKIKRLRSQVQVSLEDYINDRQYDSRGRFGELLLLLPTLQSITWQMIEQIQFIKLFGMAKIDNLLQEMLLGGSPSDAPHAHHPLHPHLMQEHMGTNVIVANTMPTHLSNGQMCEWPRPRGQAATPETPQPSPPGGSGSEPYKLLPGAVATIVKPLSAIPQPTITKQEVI
TPT1 inh – Candida albicans TPT1 enzyme inhibitors, primary screen, biochemical, fluorescence polarization | hit rate 0.81% among 300,000 | inhibition, % at 5 µM | recombinant caTPT1, FP RNA substrate dephosphorylation | tRNA 2'-phosphotransferase TPT1 (Candida albicans SC5314);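 active = inhibition above the mean of all tested compounds plus 3 SD, set per screening campaign, cut at about 24% in these data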;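 also: plate controls were DMSO alone for no effect and ferristatin control at 100 nM for full effect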
SENP1 inh – human SENP1 catalytic domain inhibitors, primary screen, biochemical, FRET, uHTS | Sentrin-specific protease 1 (Homo sapiens), Q9P0U3 | recombinant SENP1 catalytic domain, CyPet-SUMO1-YPet FRET cleavage | inhibition, % at 10 µM | hit rate 0.21% among 360,000 | AID 624204, 2012;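 active = inhibition at least 30% at 10 µM, raw YFP signal under a set limit, fluorescence ratio 0.5 to 1.5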;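 also: 0% = enzyme with DMSO and 100% = no enzyme wells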
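Controls: no-enzyme wells low, DMSO-plus-enzyme wells high control. Test system: human recombinant His6-tagged SENP1 catalytic domain enzyme. Reagent: SFCypet-SUMO1-SFYpet FRET protein substrate, 25 nM final. Doses: one dose per compound, 10 µM, 0.5% DMSO. Detection: FRET, CFP and YFP emission. Timing: 50 min reaction at room temperature.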
Rpn11 inh conf – Rpn11 (PSMD14) deubiquitinase inhibitors, confirmation, biochemical, fluorescence polarization, single concentration. shares compounds with Rpn11 inh. purified human 26S proteasome, Ub4-pepOG fluorescence polarization; proteasome pretreated with epoxomicin. inhibition, % at 20 µM. hit rate 29% among 1,900
MMP-2 counter – MMP-2 enzyme inhibition, confirmation, counter-screen for RPN11 inhibitor project, biochemical, fluorescence, single concentration. shares compounds with Rpn11 inh. recombinant MMP-2, FRET peptide cleavage fluorescence. inhibition, % at 20 µM. hit rate 4% among 1,900. AID 602330, 2012;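 also: human MMP-2 activated beforehand with APMA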
Thrombin FP – bovine thrombin protease inhibition, confirmation, counter-screen for Rpn11 inhibitor project, biochemical, fluorescence polarization, single concentration. shares compounds with Rpn11 inh. hit rate 13% among 1,900. inhibition, % at 20 µM. bovine thrombin cleavage of Ub4-pepOG;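 active = mean inhibition at least 40% at 20 µM, or signal 3 deviations below plate average, so some actives read negative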;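 also: plate controls were thrombin with DMSO for no effect and buffer wells lacking thrombin for full effect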
The depositor's hits bear a star. Most compounds without a hit are left out; they make up all but 2% or so of the library. Rule as the data show it, unless noted: active = inhibition above about 40%; inactive = the rest.

`COc1ccc(NC(=O)N(C)C[C@H]2Oc3ccc(NC(=O)Cc4ccccc4)cc3CC(=O)N([C@H](C)CO)C[C@H]2C)cc1` gave Rpn11 inh -3, ATG4B inh -9, CSN inh 2, HNF4A DNA FP -1 and SENP1 inh 1.
For CCCC(=O)N=C1SC2CS(=O)(=O)CC2N1c1ccc(-c2nc3ccc(C)cc3s2)cc1 (stereo not given) the results were Rpn11 inh 46*, ATG4B inh -13, CSN inh 0, HNF4A DNA FP 8, TPT1 inh 5, SENP1 inh -67, Rpn11 inh conf 2, MMP-2 counter -25 and Thrombin FP -5.
For COc1cc2c(C#CCO)c(-c3ccc(C#N)cc3)oc(=O)c2cc1OC the results were Rpn11 inh 56*, ATG4B inh 8, CSN inh 19, HNF4A DNA FP 2, SENP1 inh -22, Rpn11 inh conf 19, MMP-2 counter -30 and Thrombin FP 4.
For Cc1cc(NC(=O)C(C)Sc2nnc(NCc3ccco3)s2)no1 (stereo not given) the results were Rpn11 inh -4, ATG4B inh -8, CSN inh 2, HNF4A DNA FP -2 and SENP1 inh -2.
Screening COC(=O)c1ccccc1NC(=O)CCS(=O)(=O)c1ccc(Br)cc1 returned Rpn11 inh 43*, ATG4B inh -7, CSN inh 17, HNF4A DNA FP -58, SENP1 inh 2, Rpn11 inh conf 114*, MMP-2 counter 25 and Thrombin FP -51.
`CC1(C(=O)Nc2ccc3c(c2)OCO3)CCN1C(=O)CCC1CCCC1` (stereo not given) gave Rpn11 inh -6, CSN inh -3, HNF4A DNA FP 0 and SENP1 inh -3.
`CC(=O)c1cn(CC(=O)NCc2ccc3c(c2)OCO3)c2ccccc12` gave Rpn11 inh 93*, ATG4B inh 6, CSN inh 6, HNF4A DNA FP 16, TPT1 inh 4, SENP1 inh -4, Rpn11 inh conf -16, MMP-2 counter -8 and Thrombin FP -16.
COc1ccc(C(=O)NC(=S)N2CCCCC2)cc1 was read as Rpn11 inh -2, ATG4B inh -3, CSN inh -3, HNF4A DNA FP 0, TPT1 inh 3 and SENP1 inh 3.
Screening COc1cc(/C=C/C(=O)O)ccc1O returned Rpn11 inh -1, ATG4B inh 1, CSN inh 6, HNF4A DNA FP 3, TPT1 inh -3 and SENP1 inh 2.
COC(=O)c1cc([N+](=O)[O-])ccc1N1CCN(Cc2ccccc2)CC1 was read as Rpn11 inh -6, ATG4B inh -7, CSN inh -17, HNF4A DNA FP 1, TPT1 inh -5 and SENP1 inh -2.
